Measurements reported in ChEMBL document CHEMBL3616379, “From carbohydrates to drug-like fragments: Rational development of novel α-amylase inhibitors” (Bioorg Med Chem, 2015).
pIC50, pKi: −log10 of the molar value. One block for each compound: values may come before it. Activity calls are given as the source filed them. The rule behind the calls is not given here.

Assays:
[1] = target: T1, Pancreatic alpha-amylase (Sus scrofa, UniProt P00690); test: Inhibition of porcine pancreatic alpha-amylase using DP17 amylose as substrate preincubated for 5 mins followed by substrate addition by copper-bicinchoninate method
T1 sequence (P00690 whole entry): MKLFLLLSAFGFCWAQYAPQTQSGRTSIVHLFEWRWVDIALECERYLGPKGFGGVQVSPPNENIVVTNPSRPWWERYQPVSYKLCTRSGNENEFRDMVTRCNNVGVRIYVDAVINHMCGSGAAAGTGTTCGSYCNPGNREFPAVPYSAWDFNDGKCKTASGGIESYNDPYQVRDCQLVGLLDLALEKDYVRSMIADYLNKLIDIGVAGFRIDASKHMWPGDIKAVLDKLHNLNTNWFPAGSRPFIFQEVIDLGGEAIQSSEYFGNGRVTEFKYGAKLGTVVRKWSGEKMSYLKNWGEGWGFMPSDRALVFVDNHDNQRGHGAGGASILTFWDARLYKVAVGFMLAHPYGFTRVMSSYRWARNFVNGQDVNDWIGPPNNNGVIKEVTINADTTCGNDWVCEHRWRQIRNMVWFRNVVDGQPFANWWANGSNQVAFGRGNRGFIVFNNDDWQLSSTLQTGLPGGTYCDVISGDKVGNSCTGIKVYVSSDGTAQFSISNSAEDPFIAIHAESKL

[2] = target: Alpha-amylase type A isozyme (Hordeum vulgare, UniProt P00693); test: Inhibition of recombinant barley alpha-amylase isozyme-1 using DP17 amylose as substrate preincubated for 5 mins followed by substrate addition by copper-bicinchoninate method
[3] = target: T2, Pancreatic alpha-amylase (Homo sapiens) (UniProt P04746); test: Inhibition of human pancreatic alpha-amylase using CNPG3 as substrate at 50 mM by spectrophotometric analysis in presence of 20 mM MeG2F as donor compound and 50 mM 5FIdoF as acceptor compound relative to control
T2 sequence (whole entry): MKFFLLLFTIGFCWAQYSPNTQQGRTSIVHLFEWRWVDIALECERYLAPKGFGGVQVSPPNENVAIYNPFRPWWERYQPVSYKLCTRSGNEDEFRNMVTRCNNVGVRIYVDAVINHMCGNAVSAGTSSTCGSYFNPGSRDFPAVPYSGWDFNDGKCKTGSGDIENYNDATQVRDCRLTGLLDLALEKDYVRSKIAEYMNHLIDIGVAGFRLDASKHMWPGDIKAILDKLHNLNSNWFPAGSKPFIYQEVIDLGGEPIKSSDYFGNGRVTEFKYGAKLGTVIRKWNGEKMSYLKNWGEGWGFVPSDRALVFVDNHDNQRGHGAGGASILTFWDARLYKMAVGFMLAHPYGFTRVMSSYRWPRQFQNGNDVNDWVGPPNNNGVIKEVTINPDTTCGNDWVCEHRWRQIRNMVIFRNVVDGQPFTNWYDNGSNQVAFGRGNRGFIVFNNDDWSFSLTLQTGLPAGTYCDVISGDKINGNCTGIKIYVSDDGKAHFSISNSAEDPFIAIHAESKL

[4] = Inhibition of Escherichia coli MurC ligase after 15 mins by Malachite green assay
[5] = target: T3, Alpha-amylase 1A (Homo sapiens, UniProt P0DUB6); test: Inhibition of human salivary alpha-amylase using GalG2CNP as substrate by UV-Vis spectrophotometric analysis; settings: read-out: IC50
T3 sequence (P0DUB6 whole entry): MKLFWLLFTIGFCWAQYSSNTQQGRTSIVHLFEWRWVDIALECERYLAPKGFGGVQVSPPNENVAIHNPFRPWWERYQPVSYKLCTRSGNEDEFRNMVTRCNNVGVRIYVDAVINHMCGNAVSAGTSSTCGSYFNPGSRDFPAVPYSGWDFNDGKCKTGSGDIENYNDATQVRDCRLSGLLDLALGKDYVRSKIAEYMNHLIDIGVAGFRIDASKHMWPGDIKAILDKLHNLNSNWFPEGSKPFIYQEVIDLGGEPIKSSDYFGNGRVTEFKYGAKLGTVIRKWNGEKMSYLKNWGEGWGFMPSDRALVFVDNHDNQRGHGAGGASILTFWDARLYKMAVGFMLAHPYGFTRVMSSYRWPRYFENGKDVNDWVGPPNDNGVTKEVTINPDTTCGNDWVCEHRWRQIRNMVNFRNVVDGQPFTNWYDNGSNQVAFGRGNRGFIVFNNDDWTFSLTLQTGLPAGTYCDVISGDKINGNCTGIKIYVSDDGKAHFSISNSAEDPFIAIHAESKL

[6] = target: Heat shock protein HSP 90-beta (Homo sapiens, UniProt P08238); test: Inhibition of HSP90 (unknown origin)
[7] = target: T4, Alpha-amylase 1A (Homo sapiens) (UniProt P0DUB6); test: Inhibition of human salivary alpha-amylase using GalG2CNP as substrate at 200 uM by UV-Vis spectrophotometric analysis
T4 sequence (whole entry): T3 sequence (P0DUB6 whole entry)
Procedure, shortened: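 Single-concentration test at 200 μM inhibitor against human salivary α-amylase (2 nM) with GalG2CNP substrate, 50 mM MES pH 6.0 containing 5 mM Ca(OAc)2, 51.5 mM NaCl, 152 mM NaN3, 37°C. Chloronitrophenol liberation monitored continuously at 400 nm by UV-Vis spectrophotometry.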

[8] = target: T5, Pancreatic alpha-amylase (Homo sapiens, UniProt P04746); test: Inhibition of human pancreatic alpha-amylase assessed as hydrolysis of G3F by Dixon plot analysis
T5 sequence (P04746 whole entry): T2 sequence (whole entry)

[9] = target: T3, Alpha-amylase 1A; test: Inhibition of human salivary alpha-amylase using GalG2CNP as substrate
[10] = system: Escherichia coli; test: Inhibition of Escherichia coli MurC ligase assessed as residual activity at 100 uM after 15 mins by Malachite green assay
[11] = target: T4, Alpha-amylase 1A (Homo sapiens); test: Potency index, ratio of BAS 04880564 IC50 to compound IC50 for human salivary alpha-amylase
[12] = target: T4, Alpha-amylase 1A (Homo sapiens); test: Mixed type inhibition of human salivary alpha-amylase using GalG2CNP as substrate by Lineweaver-Burk plot analysis
Procedure, shortened: (§1)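 Inhibition mode assigned from Lineweaver-Burk plots. Human salivary α-amylase (2 nM) started reactions containing GalG2CNP (0.75–4 mM) and inhibitor in DMSO, in 50 mM MES pH 6.0 with 5 mM Ca(OAc)2, 51.5 mM NaCl, 152 mM NaN3 at 37°C. Rates from continuous 400 nm absorbance of released CNP.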

[13] = target: T3, Alpha-amylase 1A; test: Non-competitive inhibition of human salivary alpha-amylase using GalG2CNP as substrate assessed as CNP liberation by Lineweaver-Burk plot analysis
Procedure, shortened: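 Same HSA/GalG2CNP system: 2 nM enzyme, 0.75-4 mM substrate, 50 mM MES pH 6.0 with Ca(OAc)2, NaCl, NaN3, 37°C, CNP followed continuously at 400 nm, inhibitor added from DMSO. Inhibition type was assigned from Lineweaver-Burk plots.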

[14] = target: T1, Pancreatic alpha-amylase; test: Inhibition of porcine pancreatic alpha-amylase using soluble starch as substrate after 30 mins by Bernfeld method
[15] = target: T4, Alpha-amylase 1A (Homo sapiens); test: Competitive inhibition of human salivary alpha-amylase using GalG2CNP as substrate by Lineweaver-Burk plot analysis; procedure, shortened: as §1
[16] = Inhibition of malt alpha-amylase; settings: concentration not given here

Heat shock protein HSP 90-beta, sequence (P08238 whole entry): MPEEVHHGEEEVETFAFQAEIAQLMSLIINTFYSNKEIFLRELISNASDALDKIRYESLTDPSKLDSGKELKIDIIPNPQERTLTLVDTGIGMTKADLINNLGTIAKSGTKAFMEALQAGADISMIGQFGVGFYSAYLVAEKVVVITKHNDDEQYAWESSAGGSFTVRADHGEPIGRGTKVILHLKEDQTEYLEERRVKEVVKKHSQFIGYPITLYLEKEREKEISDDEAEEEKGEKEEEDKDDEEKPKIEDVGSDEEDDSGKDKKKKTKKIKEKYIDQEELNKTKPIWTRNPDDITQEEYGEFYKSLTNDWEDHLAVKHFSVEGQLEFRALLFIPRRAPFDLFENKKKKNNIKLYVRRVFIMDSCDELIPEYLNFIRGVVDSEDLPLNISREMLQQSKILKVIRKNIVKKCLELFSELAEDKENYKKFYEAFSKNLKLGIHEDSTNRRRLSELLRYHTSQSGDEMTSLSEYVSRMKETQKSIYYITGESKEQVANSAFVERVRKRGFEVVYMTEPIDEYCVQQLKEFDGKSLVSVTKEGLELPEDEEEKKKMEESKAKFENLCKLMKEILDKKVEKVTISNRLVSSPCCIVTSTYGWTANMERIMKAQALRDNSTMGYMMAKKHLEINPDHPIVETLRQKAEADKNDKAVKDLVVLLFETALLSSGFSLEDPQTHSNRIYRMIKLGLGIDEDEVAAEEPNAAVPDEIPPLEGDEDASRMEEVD
Alpha-amylase type A isozyme, sequence (P00693 whole entry): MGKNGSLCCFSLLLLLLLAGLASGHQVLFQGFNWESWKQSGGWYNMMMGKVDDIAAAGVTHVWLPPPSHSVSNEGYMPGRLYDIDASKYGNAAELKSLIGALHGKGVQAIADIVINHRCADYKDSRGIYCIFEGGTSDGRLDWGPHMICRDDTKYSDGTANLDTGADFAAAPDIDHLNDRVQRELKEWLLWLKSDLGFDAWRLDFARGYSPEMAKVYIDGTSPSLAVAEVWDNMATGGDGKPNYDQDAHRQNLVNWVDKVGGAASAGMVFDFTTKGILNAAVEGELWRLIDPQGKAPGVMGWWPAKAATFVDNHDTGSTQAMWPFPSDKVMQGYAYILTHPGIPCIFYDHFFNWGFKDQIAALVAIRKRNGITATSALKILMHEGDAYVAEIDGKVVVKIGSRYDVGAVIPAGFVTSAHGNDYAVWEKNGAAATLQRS

- pIC50 [4]: 3.46
- pIC50 [5]: 3.37
Compound: O=C(O)c1cc(Nc2nc(-c3ccc(O)cc3O)cs2)ccc1O

- pKi [8]: 2.74
Compound: OC[C@H]1N/C(=N/O)[C@H](O)[C@@H](O)[C@@H]1O[C@H]1O[C@H](CO)[C@@H](O[C@H]2O[C@H](CO)[C@@H](O)[C@H](O)[C@H]2O)[C@H](O)[C@H]1O

- pKi [9]: 6.15
Compound: CC1OC(OC2C(CO)OC(O)C(O)C2O)C(O)C(O)C1NC1C=C(CO)C(OC2OC(CO)C(OC3OC(C)C(NC4C=C(CO)C(O)C(O)C4O)C(O)C3O)C(O)C2O)C(O)C1O (stereo unspecified)

- Activity [10]: 90%
- Ratio IC50 [11]: 1.38
- pIC50 [5]: 4.00
- Inhibition mode [15]: Active
Compound: CN(C)c1ccc(Nc2nc(-c3ccc(O)cc3O)cs2)cc1

Continued, compound first:

Compound: O=S(=O)(O)O[C@@H](CO)[C@@H](O)CN1C[C@@H](O)[C@H](O)[C@H]1CO
- pKi [1]: > 2.00
- pKi [2]: > 2.00

Compound: OCC1OC(OC2C(CO)OC(OC3C(O)C(O)C(F)OC3(F)CO)C(O)C2O)C(O)C(O)C1O (stereo unspecified)
- inhibition [3]: 95%

Compound: CCc1cc(C(=O)Cn2cnc3ccccc32)c(O)cc1O
- pIC50 [6]: < 4.30
- inhibition [7]: inactive

Compound: CO[C@H]1[C@H](O)[C@@H](O)[C@@H](O[C@H]2[C@H](O)[C@@H](O)[C@@H](O[C@H]3[C@H](O)[C@@H](O)/C(=N\O)N[C@@H]3CO)O[C@@H]2CO)O[C@@H]1CO
- pKi [8]: 4.60

Compound: CC(=O)c1cccc(Nc2nc(-c3ccc(O)cc3O)cs2)c1
- Activity [10]: 83%
- Ratio IC50 [11]: 1.38
- pIC50 [5]: 4.00
- inhibition [12]: Active

Compound: C[C@H]1O[C@H](O[C@H]2[C@H](O)[C@@H](O)[C@@H](OC[C@H]3OC4(NC(=S)NC4=O)[C@H](O)[C@@H](O)[C@@H]3O)O[C@@H]2CO)[C@H](O)[C@@H](O)[C@@H]1N[C@H]1C=C(CO)[C@@H](O)[C@H](O)[C@H]1O (stereo partly specified)
- pKi [13]: 6.72

Compound: O=C(/C=C/c1ccccc1)c1ccccc1 [CHALCONE]
- pKi [14]: 4.32

Compound: COC1=C(O)C(=O)OC1C1COC(C)(C)O1 (stereo unspecified)
- inhibition [16]: 0%
